Laboratory results as given in publication PMC10843616 (European journal of medicinal chemistry, 2023).
Where two headings read alike, the source gives them in different places.

Legend:
[1] = Human liver microsome stability; assay type: in vitro ADME; conditions: liver microsomes
[2] = system: bloodstream forms of T. brucei brucei (strain 427); assay: T. b. brucei growth inhibition, Alamar blue assay; assay type: cell-based, Trypanosoma brucei brucei; conditions: Hep G2 CC50 / T.b.b EC50
[3] = system: Bloodstream forms of T. b. rhodesiense (STIB 900); assay: T. b. rhodesiense growth inhibition, resazurin assay; assay type: cell-based, Trypanosoma brucei rhodesiense; conditions: for SI (CC50/EC50), T.b.r: Hep G2 CC50 / T.b.r EC50
[4] = system: Bloodstream forms of T. b. gambiense (130R); assay: T. b. gambiense growth inhibition, resazurin assay; assay type: cell-based, Trypanosoma brucei gambiense; conditions: for SI (CC50/EC50), T.b.g: Hep G2 CC50 / T.b.g EC50
[5] = system: T. b. brucei AnTat1.1 trypomastigotes expressing Renilla luciferase; assay: T. b. brucei acute infection mouse efficacy; assay type: in vivo, BALB/c mice; conditions: 5 consecutive days; for parasite growth in vivo, intraperitoneal: 100 mpk IP; for parasite growth in vivo, oral: 100 mpk oral gavage
[6] = Single-dose pharmacokinetics in mice; assay type: in vivo, mice (C57BL/6; conditions: male, C57BL/6, mouse, plasma, oral, 5 mg/kg
[7] = system: T. b. rhodesiense STIB 900-luc; assay: T. b. rhodesiense acute infection mouse efficacy; assay type: in vivo, NMRI mice; conditions: four days; for animals surviving to 60 days with no detectable parasitemia: oral
Summary of the method: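 Female NMRI mice, five per group, were inoculated i.p. with 1 x 10^4 bloodstream-form STIB 900-luc. Oral gavage started day 3 post-infection for four consecutive days, in PBS with 0.5% hydroxyl-methylcellulose and 0.5% Tween 80. Three mice were infected-untreated controls. Parasitemia was tracked by whole-animal bioluminescence imaging after D-luciferin: twice weekly for two weeks after treatment, then weekly to day 60. Cure meant a day-60 signal not above background.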

[8] = target: tCatL (trypanosomal cathepsin-L) (Trypanosoma brucei rhodesiense, UniProt Q95PM0); assay: tCatL inhibition assay; assay type: biochemical; conditions: at 10 μM after 1 hour
Summary of the method: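 Recombinant tCatL was expressed in Pichia pastoris and purified. Inhibition was run by a previously published protocol, with E-64 as the positive control.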

[9] = system: T. b. rhodesiense; conditions: 100 mpk once a day; ref as previously reported; cited from earlier work
[10] = 25 mpk; ref as previously reported; cited from earlier work

O=C(N[C@H](/C=C/S(=O)(=O)c1ccccc1)CCc1ccccc1)c1ccc([N+](=O)[O-])o1 [Compound 1]
half-life [1]: 10.8 min

O=C(N[C@H](/C=C/S(=O)(=O)c1ccccc1)CCc1ccccc1)c1cc(Cl)c([N+](=O)[O-])[nH]1 [Compound 3, (S,E)-4-chloro-5-nitro-N-[5-phenyl-1-(phenylsulfonyl)pent-1-en-3-yl]-1H-pyrrole-2-carboxamide]
SI (CC50/EC50), T.b.b [2]: >5.13

O=C(NC/C=C/S(=O)(=O)c1ccccc1)c1ccc([N+](=O)[O-])s1 [Compound 4, (E)-5-nitro-N-[3-(phenylsulfonyl)allyl]thiophene-2-carboxamide]
SI (CC50/EC50), T.b.b [2]: 3.21
SI (CC50/EC50), T.b.r [3]: 33.47
SI (CC50/EC50), T.b.g [4]: 63.81

O=C(NC/C=C/S(=O)(=O)c1ccccc1)c1ccco1 [Compound 6, (E)-N-[3-(phenylsulfonyl)allyl]furan-2-carboxamide]
SI (CC50/EC50), T.b.b [2]: 34.02

CS(=O)(=O)/C=C/CNC(=O)c1ccc([N+](=O)[O-])o1 [Compound 7, (E)-N-[3-(methylsulfonyl)allyl]-5-nitrofuran-2-carboxamide]
parasite growth in vivo, intraperitoneal [5]: ineffective
parasite growth in vivo, oral [5]: reduced parasitemia

CNC(=O)/C=C/CNC(=O)c1ccc([N+](=O)[O-])s1 [Compound 10, (E)-N-[4-(methylamino)-4-oxobut-2-en-1-yl]-5-nitrothiophene-2-carboxamide]
SI (CC50/EC50), T.b.b [2]: > 138.88
SI (CC50/EC50), T.b.r [3]: > 535.71
EC90 ([3]; Trypanosoma brucei, RHODESIENSE|STIB900, read-out: EC90 for T. b. rhodesiense): 0.21 µM
SI (CC50/EC50), T.b.g [4]: > 576.92
concentration at 2 h [6]: 720 nM
parasite growth in vivo, intraperitoneal [5]: suppressed parasite growth
parasite growth in vivo, oral [5]: suppressed parasite growth
animals surviving to 60 days ([7]; 100 mpk b.i.d, orally): 3 out of 5
animals surviving to 60 days with no detectable parasitemia ([7]; 200 mpk once daily): 4 out of 5
animals surviving to 60 days with no detectable parasitemia ([7]; 200 mpk twice daily): 4 out of 5

CNC(=O)/C=C/CNC(=O)c1ccc([N+](=O)[O-])o1 [Compound 11, (E)-N-[4-(methylamino)-4-oxobut-2-en-1-yl]-5-nitrofuran-2-carboxamide]
SI (CC50/EC50), T.b.b [2]: > 44.38
SI (CC50/EC50), T.b.r [3]: > 340.91
SI (CC50/EC50), T.b.g [4]: > 159.57

CS(=O)(=O)CCCNC(=O)c1cccs1 [Compound 16, N-[3-(methylsulfonyl)propyl]thiophene-2-carboxamide]
Percentage inhibition of tCatL [8]: inactive

CNC(=O)CCCNC(=O)c1ccc([N+](=O)[O-])s1 [Compound 17, N-[4-(methylamino)-4-oxobutyl]-5-nitrothiophene-2-carboxamide]
Percentage inhibition of tCatL [8]: inactive

CNC(=O)CCCNC(=O)c1cccs1 [Compound 18, N-[4-(methylamino)-4-oxobutyl]thiophene-2-carboxamide]
Percentage inhibition of tCatL [8]: inactive

CC(C)C[C@H](NC(=O)[C@H]1O[C@@H]1C(=O)O)C(=O)NCCCCN=C(N)N [Compound E64, E-64, reference compound]
Percentage inhibition of tCatL [8]: 100%

Nc1nc(N)nc(Nc2ccc([As]3SCC(CO)S3)cc2)n1 (stereo not shown) [Melarsoprol, reference compound]
EC50 ([4]; Trypanosoma brucei, GAMBIENSE, 68 h, read-out: T.b.g EC50, 130R, 68 h incubation): 0.007 ± 0.003 µM

CSc1ccc(OCc2ncc([N+](=O)[O-])n2C)cc1 [fexinidazole]
infected mice treated (cured) [9]: 4 out of 4
half-life [10]: 48 min
